{"source": "ChEMBL document CHEMBL1145173", "about": "“Stereoselective synthesis of [L-Arg-L/D-3-(2-naphthyl)alanine]-type (E)-alkene dipeptide isosteres and its application to the synthesis and biological evaluation of pseudopeptide analogues of the CXCR4 antagonist FC131” (J Med Chem, 2005)", "key": {"MT4 [1]": {"tested_on": "MT4", "assay": "Effective concentration against HIV-induced cytopathogenicity in MT-4 cells", "format": "functional, cell-based", "settings": "Homo sapiens"}, "MT4 [2]": {"tested_on": "MT4", "assay": "Cytotoxic concentration against the mock infected MT-4 cells", "format": "functional", "settings": "Homo sapiens", "how_it_was_run": "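MT-4 cells (RPMI 1640, 10% heat-inactivated FCS, penicillin/streptomycin) without virus, 1.5×10^4 cells/well, exposed to graded compound concentrations for 5 days at 37 °C in CO₂; viable cells counted by MTT method; CC₅₀ from loss of viability; mean of at least three independent experiments.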"}, "[3]": {"target": "C-X-C chemokine receptor type 4 (Homo sapiens, UniProt P61073)", "sequence (P61073 whole entry)": "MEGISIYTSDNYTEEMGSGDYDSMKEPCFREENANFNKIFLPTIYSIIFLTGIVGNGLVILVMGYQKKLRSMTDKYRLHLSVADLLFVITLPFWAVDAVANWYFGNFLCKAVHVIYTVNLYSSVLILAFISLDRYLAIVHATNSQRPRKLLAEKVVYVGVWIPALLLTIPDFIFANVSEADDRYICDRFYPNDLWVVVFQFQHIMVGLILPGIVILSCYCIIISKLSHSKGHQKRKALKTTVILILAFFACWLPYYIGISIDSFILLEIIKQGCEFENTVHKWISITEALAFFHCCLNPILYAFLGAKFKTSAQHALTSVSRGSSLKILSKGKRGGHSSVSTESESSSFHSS", "assay": "Inhibition of [125I]SDF-1 binding to C-X-C chemokine receptor type 4 expressed in CHO cells", "format": "cell-based"}}, "note": "pEC50, pIC50: −log10 of the molar value. Where a SMILES comes first, the peptide text is derived from it."}
{"smiles": "N=C(N)NCCC[C@@H]1NC(=O)[C@@H](Cc2ccc(O)cc2)NC(=O)NC(=O)[C@@H](Cc2ccc3ccccc3c2)/C=C\\[C@H](CCCN=C(N)N)NC1=O", "values": [{"measurement": "pEC50", "setting": "MT4 [1]", "result": 5.62}, {"measurement": "CC50", "setting": "MT4 [2]", "result": "> 100", "unit": "µM"}, {"measurement": "pIC50", "setting": "[3]", "result": "< 4.51"}]}
{"smiles": "N=C(N)NCCC[C@@H]1NC(=O)[C@@H](Cc2ccc(O)cc2)NC(=O)CNC(=O)[C@@H](Cc2ccc3ccccc3c2)NC(=O)[C@H](CCCN=C(N)N)NC1=O", "values": [{"measurement": "pEC50", "setting": "MT4 [1]", "result": 5.72}, {"measurement": "CC50", "setting": "MT4 [2]", "result": "> 100", "unit": "µM"}]}
{"smiles": "N=C(N)NCCC[C@@H]1NC(=O)[C@@H](Cc2ccc(O)cc2)NC(=O)CNC(=O)[C@H](Cc2ccc3ccccc3c2)/C=C\\[C@H](CCCN=C(N)N)NC1=O", "values": [{"measurement": "pEC50", "setting": "MT4 [1]", "result": 5.04}, {"measurement": "CC50", "setting": "MT4 [2]", "result": "> 100", "unit": "µM"}, {"measurement": "pIC50", "setting": "[3]", "result": 4.68}]}
{"smiles": "NC(N)=NCCC[C@@H]1NC(=O)[C@H](CCCN=C(N)N)NC(=O)[C@@H](Cc2ccc(O)cc2)NC(=O)C/C=C/[C@H](Cc2ccc3ccccc3c2)NC1=O", "values": [{"measurement": "pEC50", "setting": "MT4 [1]", "result": 5.62}, {"measurement": "CC50", "setting": "MT4 [2]", "result": "> 100", "unit": "µM"}, {"measurement": "pIC50", "setting": "[3]", "result": 6.74}]}
{"smiles": "N=C(N)NCCC[C@@H]1NC(=O)[C@@H](Cc2ccc(O)cc2)NC(=O)CNC[C@H](Cc2ccc3ccccc3c2)NC(=O)[C@H](CCCN=C(N)N)NC1=O", "values": [{"measurement": "pEC50", "setting": "MT4 [1]", "result": 6.01}, {"measurement": "CC50", "setting": "MT4 [2]", "result": "> 100", "unit": "µM"}, {"measurement": "pIC50", "setting": "[3]", "result": 7.49}]}
{"smiles": "N=C(N)NCCC[C@@H]1NC(=O)[C@@H](Cc2ccc(O)cc2)NC(=O)NC(=O)[C@H](Cc2ccc3ccccc3c2)NC(=O)[C@H](CCCN=C(N)N)NC1=O", "values": [{"measurement": "pEC50", "setting": "MT4 [1]", "result": 7.14}, {"measurement": "CC50", "setting": "MT4 [2]", "result": "> 100", "unit": "µM"}, {"measurement": "pIC50", "setting": "[3]", "result": 8.35}]}
{"smiles": "NCCCC[C@@H]1NC(=O)[C@H](CCCN=C(N)N)NC(=O)[C@H](Cc2ccc(O)cc2)NC(=O)[C@@H](NC(=O)[C@H](Cc2ccc3ccccc3c2)NC(=O)[C@H](CCCN=C(N)N)NC(=O)[C@@H](N)CCCN=C(N)N)CSSC[C@@H](C(=O)N[C@@H](CCCN=C(N)N)C(=O)O)NC(=O)[C@H](CCCNC(N)=O)NC(=O)[C@H](CCCN=C(N)N)NC(=O)[C@H](Cc2ccc(O)cc2)NC(=O)[C@@H]2CCCN2C(=O)[C@@H](CCCCN)NC1=O", "note": "(HELM PEPTIDE1{R.R.[O=C([C@H](Cc1ccc2ccccc2c1)N[*:1])[*:2]].C.Y.R.K.[dK].P.Y.R.[Cit].C.R}$PEPTIDE1,PEPTIDE1,4:R3-13:R3$$$V2.0) [listing 1 of 2 here]", "values": [{"measurement": "pEC50", "setting": "MT4 [1]", "result": 7.46}, {"measurement": "pIC50", "setting": "[3]", "result": 8.41}]}
{"smiles": "NCCCC[C@@H]1NC(=O)[C@H](CCCN=C(N)N)NC(=O)[C@H](Cc2ccc(O)cc2)NC(=O)[C@@H](NC(=O)[C@H](Cc2ccc3ccccc3c2)NC(=O)[C@H](CCCN=C(N)N)NC(=O)[C@@H](N)CCCN=C(N)N)CSSC[C@@H](C(=O)N[C@@H](CCCN=C(N)N)C(=O)O)NC(=O)[C@H](CCCNC(N)=O)NC(=O)[C@H](CCCN=C(N)N)NC(=O)[C@H](Cc2ccc(O)cc2)NC(=O)[C@@H]2CCCN2C(=O)[C@@H](CCCCN)NC1=O", "note": "(HELM PEPTIDE1{R.R.[O=C([C@H](Cc1ccc2ccccc2c1)N[*:1])[*:2]].C.Y.R.K.[dK].P.Y.R.[Cit].C.R}$PEPTIDE1,PEPTIDE1,4:R3-13:R3$$$V2.0) [listing 2 of 2 here]", "values": [{"measurement": "CC50", "setting": "MT4 [2]", "result": "> 10", "unit": "µM"}]}
{"smiles": "Cc1cn([C@H]2C[C@H](N=[N+]=[N-])[C@@H](CO)O2)c(=O)[nH]c1=O", "note": "[ZIDOVUDINE]", "values": [{"measurement": "pEC50", "setting": "MT4 [1]", "result": 7.74}, {"measurement": "CC50", "setting": "MT4 [2]", "result": 57, "unit": "µM"}]}
